Laboratory results as given in the EternaBench riboswitch data.

System: MS2 coat protein
Assay: apparent Kd, MS2 coat protein; higher = weaker binding; RNA-MaP array; FMN 200 µM where present
Method in brief: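 The titrant was SNAP-549-labelled MS2 coat protein, run from 0.7 or 1.5 nM in doubling steps to 3 µM. It was applied to designs transcribed by stalled E. coli RNA polymerase on Illumina sequencing-chip clusters, without ligand first and then with constant ligand, in 100 mM Tris-HCl pH 7.5, 80 mM KCl, 4 mM MgCl2, BSA, DTT, yeast tRNA and Tween-20. The apparent Kd is the median of filtered per-cluster binding-curve fits, with green signal normalised to red-channel RNA signal and control-cluster median Fmax.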

[1] = designed as: OFF switch for flavin mononucleotide, no ligand
[2] = ligand present: flavin mononucleotide, designed as: OFF switch for flavin mononucleotide
[3] = designed as: ON switch for flavin mononucleotide, no ligand
[4] = ligand present: flavin mononucleotide, designed as: ON switch for flavin mononucleotide

UGAUAGGACAGAGGAUAUACGGAUAGGAUCUACUAUCUUCCUUAAAUAACAUGAGGAUCACCCAUGUAGAAGGCUGUCCUAUCU
apparent Kd [1]: 18.2 nM | apparent Kd [2]: 65.2 nM

AGUUUCUCCGCAGGAUAUGUGCUCUUUAUCACAUGAGGAUCACCCAUGUCAGCCUACACGGCGAGACAGAAGGGUGGUGAUGCC
apparent Kd [3]: 88.6 nM | apparent Kd [4]: 81.2 nM

GACAAGUGAGGAUAUCUGAUGUCUAACUUCGGUUAGACAUCAGAGAAGGCACAUGAGGAUCACCCAUGUCUGUC
apparent Kd [1]: 30.7 nM | apparent Kd [2]: 20.8 nM

UUUAUGUAAGGAUAUGCGGGCGGGCGUGUUUAUGUUUGUUUGUAGAAGGUACAUGAGGAUCACCCAUGUAGUGG
apparent Kd [1]: 90.1 nM | apparent Kd [2]: 172 nM

UGACCCAUGACAUGAGAUGACAUGAGGAUCACCCAUGUUUACAAGGAUAUGUUGGUCAAAGGUCGGCAGAAGGUGUAAUGGGAU
apparent Kd [1]: 49 nM | apparent Kd [2]: 128 nM

CGACAUUUAGGAUAUACGGUUAUUGAGGUUUUUGUUAGUCGACAUGAGGAUCACCCAUGUAGAAGGAAAUGAGU
apparent Kd [1]: 34.6 nM | apparent Kd [2]: 49.4 nM

UGUCGUAGCAGAGGAUAUUACAUGAGGAUCACCCAUGUAUGAACCAAUAGCUGGAAACAGCAAUGUAAGAAGGCUGCUCCGACA
apparent Kd [1]: 13.2 nM | apparent Kd [2]: 158 nM

ACGGCAGUCAGAGGAUAUGGUUACAUGAGGAUCACCCAUGUCAAGGGUCUAAUUAGGUAUAACUACCAGAAGGCUGAAGGCCUA
apparent Kd [1]: 64.5 nM | apparent Kd [2]: 102 nM

GCGACGAAAGUCGAACGAUGUAGCAGAAGGACAUGAGGAUCACCCAUGUCAGCUGUAACAGCCAUGUAGGAUAUGCUACAUCGU
apparent Kd [1]: 4.18 nM | apparent Kd [2]: 5.27 nM

ACGGCAAUCGCAGGAUAUGGUUACAUGAGGAUCACCCAUGUCUAGGGUCUAAUUAGGUAUAACUACCAGAAGGGCGAAGGCCUA
apparent Kd [1]: 53.5 nM | apparent Kd [2]: 66 nM

UUUUAACAUGAGGAUCACCCAUGUGAGGAUAUCGAAAUUUAUAUUAAUAUUUUUAUUUCGAGAAGGCACAUUUU
apparent Kd [1]: 144 nM | apparent Kd [2]: 166 nM

CUUUAGUGAGGAUAUGUGGCUUCGAUCGUGAGAUCGAGGCUACAGAAGGCACAUGAGGAUCACCCAUGUUCCUG
apparent Kd [1]: 15.7 nM | apparent Kd [2]: 48.5 nM

GGUGCGUUUGUGAGGAUAUGCUGGUCCUUGGAUCAGCAGAAGGCACAUGAGGAUCACCCAUGUGGUGUCCCUCC
apparent Kd [1]: 168 nM | apparent Kd [2]: 291 nM

UUGUUAGGGAGAGGAUAUUGACAUGAGGAUCACCCAUGUACUUGGGAGUGUUUACUGAAUUCUCACGAGAAGGCUUACAAAUUU
apparent Kd [1]: 175 nM | apparent Kd [2]: 147 nM

CAGCUGAAAGUCAGGAUAUCUAGAGCUUCGGCUCUAGAGAAGGGACAUGAGGAUCACCCAUGUGGUCACAGCUG
apparent Kd [1]: 1420 nM | apparent Kd [2]: 149 nM

AAGGUGUUAGGAUAUCGGAGUUUGAGGCAGACGGGAAUUUUCGAGAAGGAACAUGAGGAUCACCCAUGUAGUAU
apparent Kd [1]: 24.1 nM | apparent Kd [2]: 24.8 nM

GGUUGUCAUCGUCAUCCUUUCGGUACAUGAGGAUCACCCAUGUAGGAUAUGCUGCGCUCGGUGUGGCAGAAGGGCGUGUGUGUU
apparent Kd [1]: 23.8 nM | apparent Kd [2]: 40.3 nM

AUGCAGCUACCACAGGAUAUACGUGGAUCGACAUGAGGAUCACCCAUGUAUAUCCUAAUAAUUGCGUAGAAGGGUGGUCAGCUGC
apparent Kd [3]: 1540 nM | apparent Kd [4]: 103 nM

CACCGUUAACUAGGAUAUAGUACAUGAGGAUCACCCAUGUAAUAAAUGAGAAUUUCGGAUGUAUGCUAGAAGGAGUAAAUCGGC
apparent Kd [1]: 62.8 nM | apparent Kd [2]: 64.4 nM

CAGCGAAAGCUGAAUGUCGGAGCAGAGGAUAUUACAUGAGGAUCACCCAUGUAUGAACCAAAAUGUAAGAAGGCUGCUCCGACA
apparent Kd [1]: 844 nM | apparent Kd [2]: 20.4 nM

GUCAGCUCGUGAGGAUAUACAAAACUGCUUCGGCAGUGUAUUAAGAUCACAUGAGGAUCACCCAUGUAGAAGGCACGAGCUGAU
apparent Kd [1]: 8.71 nM | apparent Kd [2]: 82.3 nM

ACAGAGGCUGACAUGAGGAUCACCCAUGUUAGAUUGUUAUGUCAGGAUAUUAUCUGGCAACCAGAUAAGAAGGGACCCUCUGUG
apparent Kd [3]: 31.2 nM | apparent Kd [4]: 8.45 nM

GUAGCAUACCGAGGAUAUUCAGGGCGUGGAUAUACAUGAGGAUCACCCAUGUGGCGGAAGCCUAGGGAGAAGGCGGGAUGCUAC
apparent Kd [3]: 22.3 nM | apparent Kd [4]: 15.5 nM

CAGCUUUACGAGGAUAUGGAAGGAGUCAACUUGCCAGAAGGUGUAACAUGAGGAUCACCCAUGUGGCCCGUGAC
apparent Kd [1]: 66.1 nM | apparent Kd [2]: 69.4 nM

AACUGCUGCGUUGUGAUUUCUCCACAUGAGGAUCACCCAUGUCAGGAUAUCUUACCUAGCGGACAAGAGAAGGGACAUGACGGU
apparent Kd [1]: 348 nM | apparent Kd [2]: 129 nM

AAUUAGUGAGGAUAUUUUAACAGUGGCAGUAGCCAGUGCAUGAAGAAGGCACAUGAGGAUCACCCAUGUUAUAA
apparent Kd [1]: 101 nM | apparent Kd [2]: 91.5 nM

UUGCCUCGGAACAUGAGGAUCACCCAUGUGCUGCGGGCAACGUAGGAUAUGAUGGUACGCUACCAUCAGAAGGAUGAUGGUACC
apparent Kd [3]: 4.98 nM | apparent Kd [4]: 5.29 nM
